Source: ChEMBL document CHEMBL1152541, “Staurosporine tethered peptide ligands that target cAMP-dependent protein kinase (PKA): optimization and selectivity profiling” (Bioorg Med Chem, 2009)
*1 amine or outer side, *2 acyl side, *3 side chain or, on linkers, in order; H or OH if unused. Where a SMILES comes first, the peptide text is derived from it. Bridges are numbered along the chain shown (N, C = ends). [ ]: non-standard residue; d: D form. The star is where a group is joined. Staurosporine = CO[C@@H]1[C@H](N(C)*)C[C@H]2O[C@]1(C)n1c3ccccc3c3c4c(c5c6ccccc6n2c5c31)C(=O)NC4; Suc = O=C(CCC(=O)[*:2])[*:1]; Dap = NC[C@H](N)C(=O)O; βAla = NCCC(=O)O

Key:
[1] = molecular target: Serine/threonine-protein kinase pim-1 (Homo sapiens) (UniProt P11309); experiment: Binding affinity to human PIM1 at 500 nM by cell-based competition binding assay relative to control in presence of DTT
[2] = molecular target: Serine/threonine-protein kinase pim-1 (Homo sapiens) (UniProt P11309); experiment: Ratio of compound to staurosporine binding affinity to human PIM1 in presence of DTT
[3] = Ratio of compound IC50 to bivalent ligand 1 IC50 for PKA
[4] = molecular target: Serine/threonine-protein kinase PAK 2 (Homo sapiens) (UniProt Q13177); experiment: Binding affinity to human PAK2 at 500 nM by cell-based competition binding assay relative to control in presence of DTT
[5] = molecular target: Glycogen synthase kinase-3 beta (Homo sapiens) (UniProt P49841); experiment: Binding affinity to human GSK3-beta at 500 nM by cell-based competition binding assay relative to control in presence of DTT
How it was run: (§1)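 Competition binding screen (Ambit) across a panel of 90 kinases, scoring test ligand displacement of each kinase's binding relative to control. The screen ran under reducing conditions with 7.5 mM DTT.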

[6] = molecular target: T1, Tyrosine-protein kinase ZAP-70 (Homo sapiens) (UniProt P43403); experiment: Ratio of staurosporine to compound binding affinity to human ZAP70 in presence of DTT
T1 sequence (whole entry): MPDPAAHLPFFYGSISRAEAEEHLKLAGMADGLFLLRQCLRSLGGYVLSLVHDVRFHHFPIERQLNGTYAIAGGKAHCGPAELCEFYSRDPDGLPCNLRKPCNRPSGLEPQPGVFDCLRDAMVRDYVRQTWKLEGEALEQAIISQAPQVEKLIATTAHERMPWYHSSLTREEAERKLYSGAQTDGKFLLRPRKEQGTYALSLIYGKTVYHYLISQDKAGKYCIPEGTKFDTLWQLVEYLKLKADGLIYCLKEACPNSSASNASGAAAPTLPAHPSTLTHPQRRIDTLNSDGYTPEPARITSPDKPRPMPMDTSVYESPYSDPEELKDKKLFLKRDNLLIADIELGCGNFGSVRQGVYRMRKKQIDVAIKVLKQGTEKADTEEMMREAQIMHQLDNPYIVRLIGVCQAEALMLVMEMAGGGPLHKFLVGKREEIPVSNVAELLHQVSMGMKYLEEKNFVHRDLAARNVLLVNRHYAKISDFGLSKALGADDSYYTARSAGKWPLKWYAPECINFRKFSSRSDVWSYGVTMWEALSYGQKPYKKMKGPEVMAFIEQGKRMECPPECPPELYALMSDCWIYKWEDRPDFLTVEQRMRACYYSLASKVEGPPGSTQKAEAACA

[7] = molecular target: Fibroblast growth factor receptor 3 (Homo sapiens) (UniProt P22607); experiment: Binding affinity to human FGFR3 at 500 nM by cell-based competition binding assay relative to control in presence of DTT
How it was run: (§2)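 Commercial (Ambit) competitive kinase-binding panel of 90 kinases measured the binding profile. Run under reducing conditions of 7.5 mM DTT. Binding is expressed relative to control.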

[8] = molecular target: Mitogen-activated protein kinase kinase kinase 4 (Homo sapiens) (UniProt Q9Y6R4); experiment: Binding affinity to human MAP3K4 at 500 nM by cell-based competition binding assay relative to control in presence of DTT; how it was run: as §1
[9] = molecular target: High affinity nerve growth factor receptor (Homo sapiens) (UniProt P04629); experiment: Binding affinity to human TRKA at 500 nM by cell-based competition binding assay relative to control in presence of DTT
[10] = molecular target: Insulin receptor (Homo sapiens) (UniProt P06213); experiment: Binding affinity to human INSR at 200 nM by cell-based competition binding assay relative to control in presence of DTT; how it was run: as §1
[11] = molecular target: Ephrin type-A receptor 2 (Homo sapiens) (UniProt P29317); experiment: Binding affinity to human EPHA2 at 200 nM by cell-based competition binding assay relative to control in presence of DTT; how it was run: as §2
[12] = molecular target: Mitogen-activated protein kinase 10 (Homo sapiens) (UniProt P53779); experiment: Binding affinity to human JNK3 at 200 nM by cell-based competition binding assay relative to control in presence of DTT; how it was run: as §1
[13] = molecular target: MAP kinase-interacting serine/threonine-protein kinase 2 (Homo sapiens) (UniProt Q9HBH9); experiment: Binding affinity to human MKNK2 at 200 nM by cell-based competition binding assay relative to control in presence of DTT
[14] = molecular target: MAP kinase-interacting serine/threonine-protein kinase 1 (Homo sapiens) (UniProt Q9BUB5); experiment: Binding affinity to human MKNK1 at 200 nM by cell-based competition binding assay relative to control in presence of DTT
[15] = molecular target: RAF proto-oncogene serine/threonine-protein kinase (Homo sapiens) (UniProt P04049); experiment: Binding affinity to human RAF1 at 200 nM by cell-based competition binding assay relative to control in presence of DTT
[16] = molecular target: Serine/threonine-protein kinase pim-3 (Homo sapiens) (UniProt Q86V86); experiment: Binding affinity to human PIM3 at 200 nM by cell-based competition binding assay relative to control in presence of DTT
[17] = molecular target: MAP kinase-interacting serine/threonine-protein kinase 1 (Homo sapiens) (UniProt Q9BUB5); experiment: Binding affinity to human MKNK1 at 50 nM by cell-based competition binding assay relative to control in presence of DTT
[18] = molecular target: Fibroblast growth factor receptor 2 (Homo sapiens) (UniProt P21802); experiment: Binding affinity to human FGFR2 at 50 nM by cell-based competition binding assay relative to control in presence of DTT; how it was run: as §2
[19] = molecular target: Macrophage colony-stimulating factor 1 receptor (Homo sapiens) (UniProt P07333); experiment: Binding affinity to human CSF1R at 50 nM by cell-based competition binding assay relative to control in presence of DTT; how it was run: as §2
[20] = molecular target: Glycogen synthase kinase-3 beta (Homo sapiens) (UniProt P49841); experiment: Binding affinity to human GSK3-beta at 50 nM by cell-based competition binding assay relative to control in presence of DTT; how it was run: as §1

CO[C@@H]1[C@H](N(C)C(=O)CCC(=O)NCCC(=O)NCCC(=O)NCCC(N)=O)C[C@H]2O[C@]1(C)n1c3ccccc3c3c4c(c5c6ccccc6n2c5c31)C(=O)NC4
Activity [1]: 20% | Selectivity ratio [2]: 31 | Ratio IC50 [3]: > 60 | Activity [4]: 14% | Activity [5]: 94% | Selectivity ratio [6]: 3 | Activity [7]: 43% | Activity [8]: 95% | Activity [9]: 13%

CO[C@@H]1[C@H](N(C)C(=O)CCC(=O)NCCC(=O)NCCC(=O)NCCC(=O)NCCC(=O)NCCC(=O)NCCC(=O)NCCC(=O)N[C@H]2CSSC[C@@H](C(=O)NCC(N)=O)NC(=O)CNC(=O)[C@H](Cc3ccccc3)NC(=O)[C@H](C(C)C)NC(=O)[C@H](CCCNC(=N)N)NC(=O)[C@H](Cc3ccccc3)NC(=O)[C@H](C(C)C)NC2=O)C[C@H]2O[C@]1(C)n1c3ccccc3c3c4c(c5c6ccccc6n2c5c31)C(=O)NC4 ({Staurosporine-Suc-βAla-βAla-βAla-βAla-βAla-βAla-βAla}-CVFRVFGCG-NH2; disulfide 1-8)
Activity [10]: 100% | Activity [11]: 100% | Activity [12]: 65% | Activity [13]: 57% | Activity [14]: 96% | Activity [15]: 89% | Activity [16]: 26%

CO[C@@H]1[C@H](N(C)C(=O)CCC(=O)NCCC(=O)NCCC(=O)NCCC(=O)NCCC(=O)NCCC(=O)NCCC(=O)NCCC(=O)N[C@H]2CNC(=O)C[C@@H](C(N)=O)NC(=O)CNC(=O)[C@H](Cc3ccccc3)NC(=O)[C@H](C(C)C)NC(=O)[C@H](CCCNC(=N)N)NC(=O)[C@H](Cc3ccccc3)NC(=O)[C@H](C(C)C)NC2=O)C[C@H]2O[C@]1(C)n1c3ccccc3c3c4c(c5c6ccccc6n2c5c31)C(=O)NC4 ({Staurosporine-Suc-βAla-βAla-βAla-βAla-βAla-βAla-βAla}-[Dap]VFRVFGD-NH2; lactam 1-8)
Activity [17]: 100% | Activity [18]: 86% | Activity [19]: 83% | Activity [20]: 74%
